Consider 13 compounds from ChEMBL document CHEMBL4400578, “Spirocyclic and Bicyclic 8-Nitrobenzothiazinones for Tuberculosis with Improved Physicochemical and Pharmacokinetic Properties” (ACS Med Chem Lett, 2019).

A short description of data set [1]: Protein binding in plasma (unknown origin) measured after 5 hrs by equilibrium dialysis method. It counts as ADME, cell-free. The settings on record: read-out: PPB (converted). (Equilibrium dialysis compares concentrations on both sides of a semipermeable membrane.)
Data set [2] is described as follows: Half life in mouse liver microsomes at 2.5 uL preincubated for 5 mins followed by NADPH addition and measured by LC-MS/MS analysis. In kind it is ADME, Microsome. On the technique in general: Liver microsomes are a subcellular fraction often used to study metabolism.
Data set [3] can be described thus: Selectivity ratio of MIC90 for inhibition of DprE1-mediated growth of Mycobacterium tuberculosis H37Rv to MIC90 for inhibition of DprE1-mediated growth of Mycobacterium tuberculosis Erdman.
Data set [4] is described as follows: Intrinsic clearance in mouse liver microsomes at 2.5 uL preincubated for 5 mins followed by NADPH addition and measured by LC-MS/MS analysis. It counts as ADME, Microsome. Particulars: read-out: CLH.
Data set [5] in a line: Kinetic aqueous solubility of the compound in pH 7.4 phosphate buffer incubated for 4.5 hrs under shaking condition by LC-MS/MS analysis. Particulars: read-out: Kinetic_solubility. It counts as physicochemical. An outline of the steps:
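Kinetic solubility measured in phosphate-buffered saline at pH 7.4, with compound quantified by LC–MS/MS.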

Data set [6] in a line: Stability of the compound in plasma (unknown origin). It counts as ADME, cell-free.
Data set [7] in a line: Selectivity ratio of MIC90 for inhibition of DprE1-mediated growth of Mycobacterium tuberculosis H37Rv to MIC90 for inhibition of DprE1-mediated growth of Mycobacterium tuberculosis CDC1551.
Data set [8] concerns the target T1, Decaprenylphosphoryl-beta-D-ribose oxidase (Mycobacterium tuberculosis (strain ATCC 25618 / H37Rv)) (UniProt P9WJF1).
T1 sequence (whole entry): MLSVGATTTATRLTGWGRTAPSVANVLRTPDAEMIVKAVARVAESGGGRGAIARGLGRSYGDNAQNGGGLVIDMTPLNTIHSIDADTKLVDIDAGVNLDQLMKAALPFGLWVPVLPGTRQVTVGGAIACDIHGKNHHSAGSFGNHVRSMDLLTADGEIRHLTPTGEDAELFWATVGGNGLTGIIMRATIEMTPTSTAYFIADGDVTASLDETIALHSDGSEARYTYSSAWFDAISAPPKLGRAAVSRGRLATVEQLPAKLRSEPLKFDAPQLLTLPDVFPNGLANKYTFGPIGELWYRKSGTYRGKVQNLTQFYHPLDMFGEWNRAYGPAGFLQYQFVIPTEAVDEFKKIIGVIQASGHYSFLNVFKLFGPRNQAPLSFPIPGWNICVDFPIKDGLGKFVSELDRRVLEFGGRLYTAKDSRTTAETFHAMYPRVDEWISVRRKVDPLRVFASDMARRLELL
Briefly: Inhibition of Mycobacterium tuberculosis H37Rv DprE1 assessed as reduction in bacterial growth measured after 7 to 10 days by broth microdilution method. An outline of the steps:
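Whole-cell growth assay of M. tuberculosis H37Rv in 7H9 broth. MIC is taken as the lowest concentration giving complete inhibition of observable growth.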

Data set [9] is described as follows: Intrinsic clearance in human liver microsomes at 2.5 uL preincubated for 5 mins followed by NADPH addition and measured by LC-MS/MS analysis. It counts as ADME, Microsome. Particulars: read-out: CLH.
Data set [10] in a line: Half life in […] microsomes at 2.5 uL preincubated for 5 mins followed by NADPH addition and measured by LC-MS/MS analysis. It counts as ADME, Liver, Microsome.
The nature of data set [11]: Ratio of test compound kinetic aqueous solubility to PBTZ169 kinetic aqueous solubility. It counts as physicochemical. The settings on record: buffer.
Data set [12] in a line: AUC in specific pathogen free ICR mouse at 2 mg/kg, iv by LC/TSQ-MS analysis. It counts as ADME, organism-based. Particulars: in vivo. An outline of the steps: (§1)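 ICR mice dosed once with compound, intravenously at 2 mg/kg or orally at 10 mg/kg. Plasma pharmacokinetic parameters derived per route: AUC, Cmax, clearance, mean residence time, Vd, terminal elimination half-life, and oral bioavailability from the p.o. versus i.v. comparison.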

Data set [13] is described as follows: Oral bioavailability in specific pathogen free ICR mouse at 10 mg/kg by LC/TSQ-MS analysis. In kind it is ADME, organism-based. The settings on record: in vivo. In outline: as §1
Data set [14] is described as follows: Cmax in specific pathogen free ICR mouse at 2 mg/kg, iv by LC/TSQ-MS analysis. It counts as ADME, organism-based. Particulars: in vivo. On the set-up: dose 2 mg/kg, route intravenous. An outline of the steps: as §1
Data set [15] can be described thus: Volume of distribution in specific pathogen free ICR mouse at 2 mg/kg, iv by LC/TSQ-MS analysis. In kind it is ADME, organism-based. Particulars: in vivo. In outline:
as §1

Data set [16] in a line: AUC in specific pathogen free ICR mouse at 10 mg/kg, po by LC/TSQ-MS analysis. It counts as ADME, organism-based. The settings on record: in vivo. An outline of the steps:
as §1

Data set [17] in a line: Mean residence time in specific pathogen free ICR mouse at 10 mg/kg, po by LC/TSQ-MS analysis. It counts as ADME, organism-based. Particulars: in vivo. An outline of the steps:
as §1

Data set [18] in a line: Terminal half life in specific pathogen free ICR mouse at 2 mg/kg, iv by LC/TSQ-MS analysis. Particulars: in vivo, read-out: beta t1/2 (converted). It counts as ADME, organism-based. In outline: as §1
Data set [19] in a line: Intrinsic clearance in specific pathogen free ICR mouse at 2 mg/kg, iv by LC/TSQ-MS analysis. It counts as ADME, organism-based. The settings on record: in vivo.
Data set [20] in a line: Cmax in specific pathogen free ICR mouse at 10 mg/kg, po by LC/TSQ-MS analysis. In kind it is ADME, organism-based. Also on record: dose 10 mg/kg, route oral. Particulars: in vivo. In outline: as §1
Data set [21] can be described thus: Terminal half life in specific pathogen free ICR mouse at 10 mg/kg, po by LC/TSQ-MS analysis. It counts as ADME, organism-based. Particulars: in vivo, read-out: beta t1/2 (converted). An outline of the steps:
as §1

Data set [22] can be described thus: Mean residence time in specific pathogen free ICR mouse at 2 mg/kg, iv by LC/TSQ-MS analysis. In kind it is ADME, organism-based. Particulars: in vivo. An outline of the steps:
as §1

In brackets after ≈: the same amount, converted by molar mass.

As to `O=c1nc(N2CC3CCC2CN3CC2CCCCC2)sc2c([N+](=O)[O-])cc(C(F)(F)F)cc12` (stereo unspecified), the fraction unbound at 5 h in data set [1] is 0.001. Moreover, the half-life came out at 27.3 min in data set [2] and 30.6 min in data set [10]. Also, the Selectivity ratio in [3] and in [7] was less than 4 throughout. The microsomal CLint in data set [4] was 25.4 µL/min/mg; in data set [9], 22.7 µL/min/mg. In addition, the solubility kinetic at 4.5 h in data set [5] is less than 0.029 µg/mL. In addition, the Stability in data set [6] worked out at 102%. Moreover, the MIC in data set [8] came to 0.032 µM (≈ 0.0154 µg/mL).
Take `O=c1nc(N2C[C@H]3C[C@@H]2CN3CC2CCCCC2)sc2c([N+](=O)[O-])cc(C(F)(F)F)cc12`: in data set [1], the fraction unbound at 5 h is 0.004. In addition, the half-life in data set [2] came to 7.05 min; in data set [10], 26.6 min. Further, the Selectivity ratio in data set [3] and in data set [7] was less than 4 each time. In addition, the microsomal CLint stood at 98.4 µL/min/mg in [4] and 26.1 µL/min/mg in data set [9]. Also, in data set [5], the solubility kinetic at 4.5 h turned out to be 14.6 µg/mL (≈ 31.2 µM). The compound also gave a Stability in [6] of 81.9%. Also, the MIC in data set [8] came out at 0.064 µM (≈ 0.03 µg/mL). The Ratio in data set [11] is 1600.
As to `O=c1nc(N2CCC3(CCN(CC4CCCCC4)C3)CC2)sc2c([N+](=O)[O-])cc(C(F)(F)F)cc12`, the Selectivity ratio in data set [3] and in [7] was less than 4 throughout. The MIC in [8] amounted to 0.128 µM (≈ 0.0654 µg/mL).
For the compound `O=c1nc(N2C[C@@H]3[C@H](C2)[C@H]3NCC2CCCCC2)sc2c([N+](=O)[O-])cc(C(F)(F)F)cc12`, the AUC (in general, concentration integrated over time) amounted to 576 ng·h/mL in data set [12] and 791 ng·h/mL in [16]. The fraction unbound at 5 h in [1] was 0.005. The half-life is 65.2 min in [2], 152 min in data set [18], 131 min in [21] and 76.6 min in data set [10]. Further, the bioavailability – broadly, the share of a dose that reaches the circulation, judged against a reference dose that is usually intravenous – in data set [13] is 27.4%. Moreover, the Selectivity ratio in data set [3] and in [7] was less than 4 throughout. The Cmax (commonly the highest concentration seen after dosing) in data set [14] was determined as 483 ng/mL; in data set [20], 195 ng/mL. The microsomal CLint in data set [4] was 10.6 µL/min/mg; in [9], 9.05 µL/min/mg. The Vd (as a rule, a proportionality between amount in the body and measured concentration, not a real space) in data set [15] worked out at 12.8 L/kg. Further, the solubility kinetic at 4.5 h in [5] turned out to be 4.8 µg/mL (≈ 10.2 µM). In addition, in [6], the Stability came out at 91.4%. Also, the mean residence time (MRT) (in general, the average time that molecules of a dose stay in the body) in data set [17] amounted to 185 min; in [22], 134 min. Besides, the MIC in [8] was determined as 0.032 µM (≈ 0.015 µg/mL). Moreover, in [19], the CL was 58.2 mL/min/kg.
As to `O=c1nc(N2C[C@H]3C[C@@H](C2)N3CC2CCCCC2)sc2c([N+](=O)[O-])cc(C(F)(F)F)cc12`, the Selectivity ratio in [3] and in data set [7] was less than 4 in each case. For the same compound, in data set [8], the MIC is 0.128 µM (≈ 0.06 µg/mL).
As to `O=c1nc(N2CCN(CC3CCCCC3)CC2)sc2c([N+](=O)[O-])cc(C(F)(F)F)cc12` [MACOZINONE], the fraction unbound at 5 h in data set [1] is 0.001. Further, the half-life in data set [2] turned out to be 34.4 min; in [10], 43 min. Also, the Selectivity ratio in data set [3] and in data set [7] was less than 4 throughout. Further, the microsomal CLint in data set [4] was 20.1 µL/min/mg; in data set [9] it was 16.5 µL/min/mg. Also, the solubility kinetic at 4.5 h in data set [5] was less than 0.01 µg/mL. Also, the Stability in data set [6] was found to be 88.7%. Further, the MIC in data set [8] came to 0.002 µM (≈ 0.000913 µg/mL).
As for `O=c1nc(N2CCC3(CC2)CN(CC2CCCCC2)C3)sc2c([N+](=O)[O-])cc(C(F)(F)F)cc12`, the Selectivity ratio in data set [3] and in data set [7] was less than 4 in each case. The MIC in data set [8] was 0.512 µM (≈ 0.254 µg/mL).
With `O=c1nc(N2CC3(CCN(CC4CCCCC4)CC3)C2)sc2c([N+](=O)[O-])cc(C(F)(F)F)cc12`, the Selectivity ratio in data set [3] and in data set [7] was less than 4 each time. Also, the MIC in data set [8] stood at 1.02 µM (≈ 0.508 µg/mL).
Regarding `O=c1nc(N2CC3(CN(CC4CCCCC4)C3)C2)sc2c([N+](=O)[O-])cc(C(F)(F)F)cc12`, the Selectivity ratio in data set [3] and in data set [7] was less than 4 throughout. For the same compound, the MIC in data set [8] was determined as 0.256 µM (≈ 0.12 µg/mL).
`O=c1nc(N2CCCC3(CCCCN3CC3CCCCC3)C2)sc2c([N+](=O)[O-])cc(C(F)(F)F)cc12` (stereo unspecified): the Selectivity ratio in data set [3] and in data set [7] was less than 4 each time. Further, the MIC in data set [8] amounted to 1.02 µM (≈ 0.537 µg/mL).
On to `O=c1nc(N2[C@@H]3C[C@H]2CN(CC2CCCCC2)C3)sc2c([N+](=O)[O-])cc(C(F)(F)F)cc12`, for which the Selectivity ratio in data set [3] and in [7] was less than 4 each time. Moreover, the MIC in [8] was determined as 0.128 µM (≈ 0.06 µg/mL).
For the compound `O=c1nc(N2CCC3(CCN(CC4CCCCC4)C3)C2)sc2c([N+](=O)[O-])cc(C(F)(F)F)cc12` (stereo unspecified), the Selectivity ratio in data set [3] and in [7] was less than 4 in each case. Also, the MIC in [8] is 0.256 µM (≈ 0.127 µg/mL).
As for `O=c1nc(N2CCC3(CC2)CC3)sc2c([N+](=O)[O-])cc(C(F)(F)F)cc12`, the fraction unbound at 5 h in data set [1] was 0.006. The half-life in data set [2] came out at 8.33 min; in data set [10], 43 min. For the same compound, the Selectivity ratio in data set [3] and in data set [7] was less than 4 in each case. The figures for the microsomal CLint in data set [4] and in [9] were 83.3 µL/min/mg and 16.1 µL/min/mg, respectively. Besides, in data set [5], the solubility kinetic at 4.5 h is 0.3 µg/mL (≈ 0.778 µM). In [6], this compound gave a Stability of 93.3%. Besides, the MIC in data set [8] was determined as 0.016 µM (≈ 0.00617 µg/mL).
